Assay results from different studies.
Protocols differ between the studies behind these lines.
Target: Activin receptor type-1B (ACVR1B, Homo sapiens, UniProt P36896)
Sequence (P36896 24-505, as in one of the studies): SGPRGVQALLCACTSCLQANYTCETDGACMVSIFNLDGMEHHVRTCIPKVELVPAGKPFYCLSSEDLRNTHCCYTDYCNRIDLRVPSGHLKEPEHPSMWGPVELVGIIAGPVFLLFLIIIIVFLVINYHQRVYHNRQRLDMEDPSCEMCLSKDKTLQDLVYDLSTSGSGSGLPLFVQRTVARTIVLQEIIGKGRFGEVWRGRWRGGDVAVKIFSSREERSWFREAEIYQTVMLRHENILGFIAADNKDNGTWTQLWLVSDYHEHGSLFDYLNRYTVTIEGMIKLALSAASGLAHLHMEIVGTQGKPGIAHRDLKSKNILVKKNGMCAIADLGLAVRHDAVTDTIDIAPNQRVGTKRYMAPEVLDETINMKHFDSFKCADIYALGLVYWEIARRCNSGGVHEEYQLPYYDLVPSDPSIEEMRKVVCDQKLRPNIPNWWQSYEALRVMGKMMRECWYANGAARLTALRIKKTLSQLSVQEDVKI

| SMILES | effect on | technique | tested at | remaining binding [%] |
| --- | --- | --- | --- | --- |
| F[C@@H]1CCN(c2nccc(-c3cnn4ncccc34)n2)C1 | binding |  | 1 µM | 100 |
| Cc1c(NC(=O)c2cc(C(N)=O)nc3cc(F)ccc23)c(C(F)(F)F)nn1Cc1ccc(C#N)cc1 | cell-free assay | competition with immobilised ligand | 1 µM | 80 |
| C[C@H]1CCN(c2nccc(-c3cnn4ncccc34)n2)C1 | binding |  | 1 µM | 71 |
| O=C(Nc1c[nH]nc1C(=O)NC1CCNCC1)c1cc(F)cc(F)c1 | binding | competition with immobilised ligand | 1 µM | 90 |
| N[C@@H]1CCN(c2nccc(-c3cnn4ncccc34)n2)C1 | binding |  | 1 µM | 100 |
| O=C(NCCCN1CCOCC1)c1ccc(Nc2nccc(-c3cc4ccccc4s3)n2)cc1 | binding | competition with immobilised ligand | 1 µM | 75 |
| Cc1nc(N2CC[C@@H](O)C2)ncc1-c1cc(C(F)(F)F)cc2[nH]ncc12 | cell-free assay | competition with immobilised ligand | 1 µM | 100 |
| COc1cnc(Nc2cccc(S(N)(=O)=O)c2)nc1N1CCN(c2ccccc2)CC1 | binding | competition with immobilised ligand | 1 µM | 98 |
| FC(F)(F)Oc1cccc(-c2cnc3ccc(-c4ccncc4)nn23)c1 | cell-free assay | competition with immobilised ligand | 5 µM | 85 |
| CN(CCCC(F)(F)F)c1nccc(-c2cnn3ncccc23)n1 | binding |  | 1 µM | 96 |
| CCN1CCN(Cc2ccc(C(=O)Nc3ccc(C)c(Oc4ccc5c(c4)CC(=O)N5)c3)cc2C(F)(F)F)CC1 | binding | competition with immobilised ligand | 1 µM | 100 |
| O=C(c1ccc(Nc2nccc(-c3cc4ccccc4s3)n2)cc1)N1CCC(N2CCCC2)CC1 | binding | competition with immobilised ligand | 1 µM | 71 |
| CC1CCCN1c1nccc(-c2cnn3ncccc23)n1 (stereo not shown) | binding |  | 1 µM | 88 |
| O=C(NCc1ncc(C(F)(F)F)cc1Cl)c1ccc2c(c1)C1(CCS(=O)(=O)CC1)[C@H](C1CC1)N2S(=O)(=O)c1ccc(F)cc1 | cell-free assay | competition with immobilised ligand | 1 µM | 94 |
| CN(c1nccc(-c2cnn3ncccc23)n1)C1CC1 | binding |  | 1 µM | 100 |
| CCC(=O)N[C@@H]1CC[C@H](C(=O)N(C)c2ccc(-c3nc4ccccc4o3)cc2)C1 | cell-free assay | competition with immobilised ligand | 1 µM | 100 |
| COc1ccnn2ncc(-c3ccnc(N(C)C)n3)c12 | binding |  | 1 µM | 85 |
| COc1cccc(CNC(=O)c2nc3scc(COCc4ccc(C(=O)O)cc4)c3c(=O)[nH]2)c1 | cell-free assay | competition with immobilised ligand | 1 µM | 89.4 |
| C[C@@H]1CN(c2ccc3ncc(-c4ccc5[nH]nc(C6CC6)c5c4)n3n2)C[C@H](C)O1 | binding | competition with immobilised ligand | 50 nM | 100 |
| CS(=O)(=O)NCC[C@H](NC(=O)c1cncc2c1cnn2-c1ccc(F)cc1)c1ccnc(S(C)(=O)=O)c1 | cell-free assay | competition with immobilised ligand | 1 µM | 100 |
| Nc1ncc2c(n1)-c1c([nH]c3ccc(C#CC4CC4)cc13)CCCC2 | binding | competition with immobilised ligand | 1 µM | 89 |
| COc1ccc2c(c1)O[C@@H](c1ccc(OC)c(OC)c1)C[C@H]2NC(=O)C1(c2ccc3c(c2)OC(F)(F)O3)CC1 | cell-free assay | competition with immobilised ligand | 1 µM | 67 |
| O=C(c1ccc(Nc2ncc(Cl)c(-c3cc4ccccc4s3)n2)cc1)N1CCC(N2CCCC2)CC1 | binding | competition with immobilised ligand | 1 µM | 48 |
| Cc1nc(C2CCN(C(=O)c3ccc(OC(F)(F)F)cc3N)CC2)c2ncc(N3CCN(C)CC3)cc2n1 | cell-free assay | competition with immobilised ligand | 1 µM | 86 |
| c1cncc(-c2cccc(Nc3nccc(NC4CCCCC4)n3)c2)c1 | binding | competition with immobilised ligand | 10 µM | 75 |
